# In ChEMBL document CHEMBL1148546, “3-Arylpiperazinylethyl-1H-pyrrolo[2,3-d]pyrimidine-2,4(3H,7H)-dione derivatives as novel, high-affinity and selective alpha(1)-adrenoceptor ligands” (Bioorg Med Chem Lett, 2006):
# Columns and labels:
# Rattus norvegicus = species: Rattus norvegicus; test: Selectivity for ADRA1D over ADRA1B
# Outline: (§1)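 Subtype selectivity is the antilog of the difference between the pKb values at α1A, α1B and α1D, measured in isolated rat prostatic vas deferens, spleen and thoracic aorta.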
# [1] = target: T1, 5-hydroxytryptamine receptor 1A (Homo sapiens, UniProt P08908); test: Binding affinity to 5HT1A
# T1 sequence (P08908 whole entry): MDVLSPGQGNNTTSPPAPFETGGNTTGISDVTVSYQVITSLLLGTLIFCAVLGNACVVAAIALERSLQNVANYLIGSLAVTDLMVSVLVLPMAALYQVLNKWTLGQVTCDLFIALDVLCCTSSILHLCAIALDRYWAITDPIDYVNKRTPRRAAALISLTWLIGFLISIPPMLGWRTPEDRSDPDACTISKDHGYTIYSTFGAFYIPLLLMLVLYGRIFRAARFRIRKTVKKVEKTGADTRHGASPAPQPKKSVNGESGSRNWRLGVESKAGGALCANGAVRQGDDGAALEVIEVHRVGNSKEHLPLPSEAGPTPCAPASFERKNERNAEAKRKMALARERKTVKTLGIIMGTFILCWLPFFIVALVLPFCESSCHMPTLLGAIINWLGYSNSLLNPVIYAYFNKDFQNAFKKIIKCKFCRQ
# Homo sapiens [2] = species: Homo sapiens; test: Selectivity for dopamine D1 over adrenergic alpha-1 receptor
# Outline: (§2)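 Selectivity is the ratio of Ki at 5-HT1A, D1 or D2 to Ki at α1. Ki values are means (±SD) of three separate experiments.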
# Homo sapiens [3] = species: Homo sapiens; test: Selectivity for 5HT1A over adrenergic alpha-1 receptor; outline: as §2
# D(2) dopamine receptor = D(2) dopamine receptor (Homo sapiens, UniProt P14416); test: Binding affinity to dopamine D2 receptor
# Chain of D(2) dopamine receptor (P14416 whole entry): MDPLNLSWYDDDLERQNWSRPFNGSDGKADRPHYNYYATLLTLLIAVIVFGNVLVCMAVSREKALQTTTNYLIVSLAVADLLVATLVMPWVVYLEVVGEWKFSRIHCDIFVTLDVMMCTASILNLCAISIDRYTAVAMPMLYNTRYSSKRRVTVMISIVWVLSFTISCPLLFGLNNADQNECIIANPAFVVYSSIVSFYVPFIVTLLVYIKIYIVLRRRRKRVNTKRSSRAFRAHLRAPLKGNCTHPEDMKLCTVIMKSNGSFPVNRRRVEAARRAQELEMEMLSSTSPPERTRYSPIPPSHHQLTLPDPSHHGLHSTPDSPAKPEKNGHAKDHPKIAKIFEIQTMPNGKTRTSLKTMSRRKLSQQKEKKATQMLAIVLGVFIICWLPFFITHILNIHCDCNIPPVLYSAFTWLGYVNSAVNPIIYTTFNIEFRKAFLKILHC
# [4] = Selectivity for dopamine D2 over adrenergic alpha-1 receptor; outline: as §2
# [5] = target: Alpha adrenergic receptor 1A and 1B (Rattus norvegicus) (UniProt P15823+P43140); test: Selectivity for ADRA1B over ADRA1A; assay type: protein assay; outline: as §1
# Chain of Alpha adrenergic receptor 1A and 1B (Rattus norvegicus) (P43140 whole entry, looked up, one chain of several): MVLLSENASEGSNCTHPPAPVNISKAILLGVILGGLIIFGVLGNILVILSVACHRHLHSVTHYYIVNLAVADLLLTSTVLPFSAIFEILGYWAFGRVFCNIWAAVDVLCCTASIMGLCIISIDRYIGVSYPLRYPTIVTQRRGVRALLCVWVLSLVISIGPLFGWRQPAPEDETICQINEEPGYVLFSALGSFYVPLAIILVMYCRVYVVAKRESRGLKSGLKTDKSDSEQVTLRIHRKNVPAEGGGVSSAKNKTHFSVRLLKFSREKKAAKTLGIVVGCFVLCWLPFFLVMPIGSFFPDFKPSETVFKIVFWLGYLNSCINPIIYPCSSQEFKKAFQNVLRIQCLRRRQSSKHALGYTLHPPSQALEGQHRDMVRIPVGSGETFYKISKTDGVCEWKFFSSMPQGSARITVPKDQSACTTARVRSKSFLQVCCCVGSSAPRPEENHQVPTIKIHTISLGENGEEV
# [6] = target: T2, Alpha-1B adrenergic receptor (Rattus norvegicus) (UniProt P15823); test: Antagonistic activity at ADRA1B in rat spleen; assay type: functional, tissue-based
# T2 sequence (whole entry): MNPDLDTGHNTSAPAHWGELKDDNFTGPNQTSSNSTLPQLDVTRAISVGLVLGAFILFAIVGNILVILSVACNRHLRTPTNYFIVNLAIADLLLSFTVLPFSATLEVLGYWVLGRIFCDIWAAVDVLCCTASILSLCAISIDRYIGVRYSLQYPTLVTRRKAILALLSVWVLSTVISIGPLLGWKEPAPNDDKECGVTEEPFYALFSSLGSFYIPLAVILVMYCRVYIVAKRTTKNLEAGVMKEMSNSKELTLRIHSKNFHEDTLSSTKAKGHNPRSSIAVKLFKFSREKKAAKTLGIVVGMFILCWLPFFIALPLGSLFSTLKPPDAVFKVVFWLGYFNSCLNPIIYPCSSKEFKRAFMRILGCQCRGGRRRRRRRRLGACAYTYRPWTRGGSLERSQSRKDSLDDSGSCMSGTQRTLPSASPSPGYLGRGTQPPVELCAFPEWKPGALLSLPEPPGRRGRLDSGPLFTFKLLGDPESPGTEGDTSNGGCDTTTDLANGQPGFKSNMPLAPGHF
# Outline: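 Antagonism in isolated rat tissues: prostatic vas deferens (α1A), spleen (α1B), thoracic aorta (α1D). Each compound tested at a single concentration, and each concentration was investigated at least four times. pKb was calculated by the van Rossum method. pA2 was derived from Arunlakshana–Schild plots. WB4101 was used as the standard.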
# [7] = target: T3, Adrenergic receptor alpha-1 (Homo sapiens, UniProt P35348+P25100+P35368); test: Binding affinity to adrenergic alpha-1 receptor; assay type: protein assay
# T3 sequence (P35348 whole entry): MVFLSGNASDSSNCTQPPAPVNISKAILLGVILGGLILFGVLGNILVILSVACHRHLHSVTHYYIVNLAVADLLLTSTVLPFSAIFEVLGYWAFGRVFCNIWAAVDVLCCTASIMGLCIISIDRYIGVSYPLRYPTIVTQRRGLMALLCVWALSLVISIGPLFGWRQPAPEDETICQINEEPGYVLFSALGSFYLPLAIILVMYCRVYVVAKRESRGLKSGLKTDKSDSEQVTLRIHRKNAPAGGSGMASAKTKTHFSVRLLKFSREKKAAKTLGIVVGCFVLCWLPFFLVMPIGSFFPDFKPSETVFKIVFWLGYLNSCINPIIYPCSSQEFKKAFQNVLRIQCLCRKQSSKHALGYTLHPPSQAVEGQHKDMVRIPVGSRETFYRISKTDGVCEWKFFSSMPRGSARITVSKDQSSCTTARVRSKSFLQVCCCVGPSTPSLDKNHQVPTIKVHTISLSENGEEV
# T3 sequence (P25100 whole entry): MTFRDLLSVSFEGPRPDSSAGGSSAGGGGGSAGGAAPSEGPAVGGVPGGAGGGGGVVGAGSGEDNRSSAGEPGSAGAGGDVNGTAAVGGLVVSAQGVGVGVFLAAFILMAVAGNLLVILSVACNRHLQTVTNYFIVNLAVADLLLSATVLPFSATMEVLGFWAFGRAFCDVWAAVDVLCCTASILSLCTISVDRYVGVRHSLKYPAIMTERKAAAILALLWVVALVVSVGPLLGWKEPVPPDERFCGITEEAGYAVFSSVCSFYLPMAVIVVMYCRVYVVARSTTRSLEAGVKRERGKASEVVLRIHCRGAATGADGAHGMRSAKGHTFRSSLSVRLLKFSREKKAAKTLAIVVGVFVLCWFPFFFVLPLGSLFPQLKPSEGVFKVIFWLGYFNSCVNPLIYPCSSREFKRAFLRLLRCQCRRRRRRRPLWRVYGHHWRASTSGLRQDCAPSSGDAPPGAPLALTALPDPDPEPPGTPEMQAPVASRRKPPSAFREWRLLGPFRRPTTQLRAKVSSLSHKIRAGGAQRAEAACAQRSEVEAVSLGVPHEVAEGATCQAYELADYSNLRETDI
# T3 sequence (P35368 whole entry): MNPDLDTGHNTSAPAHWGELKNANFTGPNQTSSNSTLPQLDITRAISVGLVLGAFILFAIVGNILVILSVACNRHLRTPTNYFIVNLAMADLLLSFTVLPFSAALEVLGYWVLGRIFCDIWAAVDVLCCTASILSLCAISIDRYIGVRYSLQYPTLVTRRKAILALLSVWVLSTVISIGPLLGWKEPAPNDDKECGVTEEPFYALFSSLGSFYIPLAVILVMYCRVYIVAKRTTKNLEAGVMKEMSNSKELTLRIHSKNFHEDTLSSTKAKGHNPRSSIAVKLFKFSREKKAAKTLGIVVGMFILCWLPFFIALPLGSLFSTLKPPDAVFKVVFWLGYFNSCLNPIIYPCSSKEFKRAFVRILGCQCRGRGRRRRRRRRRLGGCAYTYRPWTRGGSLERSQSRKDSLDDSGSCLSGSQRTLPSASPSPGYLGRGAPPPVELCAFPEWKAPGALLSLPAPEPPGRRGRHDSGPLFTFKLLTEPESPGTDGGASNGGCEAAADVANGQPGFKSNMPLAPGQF
SMILES,Ratio pKb (Rattus norvegicus),Ki [1],Ratio Ki (Homo sapiens [2]),Ratio Ki (Homo sapiens [3]),Ki (D(2) dopamine receptor),Ratio Ki [4],Ratio pKb [5],pKb [6],Ki [7]
Cc1ccc(-c2cc3c(=O)n(CCN4CCN(c5ccccc5Cl)CC4)c(=O)[nH]c3[nH]2)cc1,2,1810 nM,33,155,1720 nM,147,2,7.5,11.71 nM
Cc1ccc(-c2cc3[nH]c(=O)n(CCN4CCN(c5ccccc5Cl)CC4)c(=O)c3[nH]2)cc1,1,> 10000 nM,> 500,> 500,> 10000 nM,> 500,0.4,6.37,17.26 nM
O=c1[nH]c2[nH]c(-c3ccc(Cl)cc3)cc2c(=O)n1CCN1CCN(c2ccccc2Cl)CC1,10,1510 nM,206,573,2370 nM,898,2,6.64,2.64 nM
COc1ccc(-c2cc3c(=O)n(CCN4CCN(c5ccccc5Cl)CC4)c(=O)[nH]c3[nH]2)cc1,0.5,1070 nM,17,65,165 nM,10,4,8.03,16.4 nM
